One may read the pIC50 as −log10 of the IC50, conventionally taken in molar units. The low end stands for a large IC50, the high end for a small IC50.

The structures appear in SMILES notation. pIC50: −log10 of the molar value.

Test [1] relates to MDA-MB-231. Put plainly: Growth inhibition of human MDA-MB-231 cells after 48 hrs by MTT assay. Format: functional, cell-based. The note with it: MDA-MB-231, 48 h.
Test [2] has as its system MCF7. Description: Growth inhibition of human MCF7 cells after 48 hrs by MTT assay. The test is classed as functional, cell-based. The following applies: MCF7, 48 h. In general terms: Formazan colour is commonly taken as a measure of viable cells.
In test [3] the test system is MCF7. Put plainly: Growth inhibition of human MCF7 cells at 20 uM after 48 hrs by MTT assay. The test is classed as functional. The note with it: MCF7, 48 h, read-out: GI. Put shortly: (§1)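 MTT viability assay with 48 h exposure at a single 20 μM concentration. Result given as percent inhibition of cell growth; n = 3.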
The test system of test [4] is MDA-MB-231. Description: Growth inhibition of human MDA-MB-231 cells at 20 uM after 48 hrs by MTT assay. The following applies: MDA-MB-231, 48 h, read-out: GI. Format: functional. In short, it runs like this: as §1

Regarding `Oc1ccc2[nH]cc(C(c3ccc(C(c4c[nH]c5ccc(O)cc45)c4c[nH]c5ccc(O)cc45)cc3)c3c[nH]c4ccccc34)c2c1` (stereo not drawn), the pIC50 in the test with MDA-MB-231 [1] was 5.11; in the test with MCF7 [2], 5.20.
The like results for `c1ccc2c(C(c3ccc(C(c4c[nH]c5ccccc45)c4c[nH]c5ccccc45)cc3)c3c[nH]c4ccccc34)c[nH]c2c1` were, in that order, 5.01 and 4.79.
With `c1ccc(C(c2c[nH]c3ccccc23)c2c[nH]c3ccccc23)c(Oc2ccccc2C(c2c[nH]c3ccccc23)c2c[nH]c3ccccc23)c1`, the pIC50 with MDA-MB-231 [1] and with MCF7 [2] was under 4.70 in each case. Also, the inhibition of growth at 20 µM in the test with MCF7 [3] was 48%; with MDA-MB-231 [4], 8%.
For `c1ccc2c(C(c3ccc(C(c4c[nH]c5ccccc45)c4c[nH]c5ccccc45)s3)c3c[nH]c4ccccc34)c[nH]c2c1`, the pIC50 in the test on MDA-MB-231 [1] and in the test on MCF7 [2] was under 4.70 each time. The inhibition of growth at 20 µM in the test on MCF7 [3] worked out at 34%; in the test on MDA-MB-231 [4], 36%.
Turning to `Brc1ccc2[nH]cc(C(c3ccc(C(c4c[nH]c5ccccc45)c4c[nH]c5ccccc45)cc3)c3c[nH]c4ccc(Br)cc34)c2c1`, the pIC50 in the test on MDA-MB-231 [1] and in the test on MCF7 [2] was under 4.70 throughout. Also, the figures for the inhibition of growth at 20 µM in the test on MCF7 [3] and in the test on MDA-MB-231 [4] were 17% and 8%, respectively.
Consider `COc1ccc2[nH]cc(C(c3ccc(C(c4c[nH]c5ccc(OC)cc45)c4c[nH]c5ccc(OC)cc45)cc3)c3c[nH]c4ccc(OC)cc34)c2c1`, for which the negative logarithm of the IC50 (pIC50) in the test with MDA-MB-231 [1] and with MCF7 [2] was under 4.70 throughout. The inhibition of growth at 20 µM in the test with MCF7 [3] is 43%; in the test with MDA-MB-231 [4] it was 3%.
As to `Oc1ccc2[nH]cc(C(c3ccc(C(c4c[nH]c5ccccc45)c4c[nH]c5ccccc45)cc3)c3c[nH]c4ccc(O)cc34)c2c1`, the pIC50 in the test with MDA-MB-231 [1] and in the test with MCF7 [2] was under 4.70 in each case. Moreover, the inhibition of growth at 20 µM with MCF7 [3] is 23%; in the test on MDA-MB-231 [4] it was 36%.
Take `Brc1ccc2[nH]cc(C(c3ccc(C(c4c[nH]c5ccc(Br)cc45)c4c[nH]c5ccc(Br)cc45)cc3)c3c[nH]c4ccc(Br)cc34)c2c1`: the pIC50 in the test with MDA-MB-231 [1] and in the test on MCF7 [2] was under 4.70 each time. Also, the results for the inhibition of growth at 20 µM with MCF7 [3] and in the test with MDA-MB-231 [4] were 25% and 5%, respectively.
As for `c1ccc2c3c([nH]c2c1)Cc1c([nH]c2ccccc12)Cc1c([nH]c2ccccc12)Cc1c([nH]c2ccccc12)C3`, the negative logarithm of the IC50 (pIC50) with MDA-MB-231 [1] was 6.00; in the test on MCF7 [2], 5.89.
For the molecule `c1ccc2c(C3CCCC(c4c[nH]c5ccccc45)(c4c[nH]c5ccccc45)C3)c[nH]c2c1` (stereo not drawn), the pIC50 in the test with MDA-MB-231 [1] and in the test with MCF7 [2] was 4.70 throughout.
As for `Nc1ccc2[nH]cc(C(c3ccc(C(c4c[nH]c5ccc(N)cc45)c4c[nH]c5ccc(N)cc45)cc3)c3c[nH]c4ccc(N)cc34)c2c1`, the pIC50 with MDA-MB-231 [1] and in the test on MCF7 [2] was under 4.70 throughout. For the same molecule, the inhibition of growth at 20 µM was 25% in the test with MCF7 [3] and 35% with MDA-MB-231 [4].
With `N#Cc1ccc2[nH]cc(C(c3ccc(C(c4c[nH]c5ccc(C#N)cc45)c4c[nH]c5ccc(C#N)cc45)cc3)c3c[nH]c4ccc(C#N)cc34)c2c1`, the negative logarithm of the IC50 (pIC50) in the test with MDA-MB-231 [1] was under 4.70; in the test with MCF7 [2] it was 5.02. For the same molecule, the inhibition of growth at 20 µM in the test on MDA-MB-231 [4] was 8%.
`c1cc(C(c2c[nH]c3ccccc23)c2c[nH]c3ccccc23)cc(C(c2c[nH]c3ccccc23)c2c[nH]c3ccccc23)c1`: the results for the pIC50 with MDA-MB-231 [1] and with MCF7 [2] were 4.61 and under 4.70, respectively. Also, the inhibition of growth at 20 µM in the test with MCF7 [3] turned out to be 32%.
Take `Oc1ccc2c(C(c3ccc(C(c4c[nH]c5cc(O)ccc45)c4c[nH]c5cc(O)ccc45)cc3)c3c[nH]c4cc(O)ccc34)c[nH]c2c1`: the negative logarithm of the IC50 (pIC50) in the test on MDA-MB-231 [1] and with MCF7 [2] was under 4.70 throughout. For the same molecule, the inhibition of growth at 20 µM in the test on MCF7 [3] stood at 0%; with MDA-MB-231 [4] it was 16%.
Consider `c1ccc2c(Cc3c[nH]c4ccccc34)c[nH]c2c1` [ARUNDINE], for which the pIC50 with MDA-MB-231 [1] was 5.00; in the test on MCF7 [2] it was 4.30.
For `Oc1ccc2[nH]cc(C(c3ccc(C(c4c[nH]c5ccccc45)c4c[nH]c5ccccc45)cc3)c3c[nH]c4ccccc34)c2c1` (stereo not drawn) the same measures were 4.86 and 4.90.
For the molecule `Oc1ccc2[nH]cc(C(c3cccc(C(c4c[nH]c5ccc(O)cc45)c4c[nH]c5ccc(O)cc45)c3)c3c[nH]c4ccc(O)cc34)c2c1`, the pIC50 is under 4.70 in the test with MDA-MB-231 [1] and 4.75 in the test on MCF7 [2]. Moreover, in the test with MDA-MB-231 [4], the inhibition of growth at 20 µM is 0%.

These data come from ChEMBL document CHEMBL2021927, “Synthesis and evaluation of the cytotoxicities of tetraindoles: observation that the 5-hydroxy tetraindole (SK228) induces G₂ arrest and apoptosis in human breast cancer cells” (J Med Chem, 2012).
